# Laboratory results: ChEMBL document CHEMBL1629432, “The identification of novel orally active mGluR5 antagonist GSK2210875” (Bioorg Med Chem Lett, 2010)
# pIC50: −log10 of the molar value.
# Experiments:
# [1] = biological target: Metabotropic glutamate receptor 5 (Mus musculus, UniProt Q3UVX5); experiment: Antagonist activity at mGluR5 in mouse astrocytes assessed as inhibition of L-quisqualate induced calcium release by FLIPR assay; assay type: functional, cell-based
# Method in brief: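 Primary cortical astrocytes from CD1 mouse pups aged 1–3 days. Cultures re-plated after 5 days to remove neurons and grown at 37 °C to confluence (10–14 d), then plated for 2 days. Cells pre-incubated with antagonist concentration-response curves and challenged with the day's EC80 of L-quisqualate. Intracellular calcium monitored on FLIPR to give fpKi.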
# [2] = Solubility of the compound; assay type: physicochemical
# Brain = experiment: fCmax in rat brain at 1.0 mg/kg, po; assay type: ADME, organism-based; design: dose 1 mg/kg, route oral; details: in vivo
# [3] = Clearance in rat at 1.0 mg/kg, po and 0.5 mg/kg, iv; assay type: ADME, organism-based; details: in vivo
# Method in brief: (§1)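 Rat pharmacokinetics after a 1.0 mg/kg oral dose and a 0.5 mg/kg intravenous dose. Blood clearance, oral blood Cmax, brain:blood AUC ratio and oral bioavailability determined.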
# [4] = Oral bioavailability in rat at 1.0 mg/kg; assay type: ADME, organism-based; details: in vivo; method in brief: as §1
# [5] = biological target: Metabotropic glutamate receptor 1 (Homo sapiens) (UniProt Q13255); experiment: Antagonist activity at mGluR1
# [6] = biological target: T1, Metabotropic glutamate receptor 5 (Homo sapiens, UniProt P41594); experiment: Antagonist activity at human mGluR5 expressed in CHO cells assessed as glutamate induced calcium mobilization
# [7] = Ratio of AUC in rat brain to plasma at 1.0 mg/kg, po and 0.5 mg/kg, iv; assay type: ADME, organism-based; details: read-out: Ratio AUC; method in brief: as §1
# [8] = Cmax in rat brain at 1.0 mg/kg, po; assay type: ADME, organism-based; design: dose 1 mg/kg, route oral
# [9] = Cmax in rat at 1.0 mg/kg, po; assay type: ADME, organism-based; design: dose 1 mg/kg, route oral; details: in vivo; method in brief: as §1
# [10] = biological target: T1, Metabotropic glutamate receptor 5; experiment: Antagonist activity at human mGluR5 expressed in CHO cells assessed as […] calcium mobilization; assay type: functional, cell-based
# Method in brief: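 CHO cells stably expressing apo-aequorin, with human mGluR5 expression induced by doxycycline. Calcium mobilisation read by aequorin luminescence. Eleven-point concentration-response curves run in the presence of an EC80 of glutamate. pIC50 is the average of at least two curves.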
# [11] = Fraction unbound in rat brain; assay type: ADME, tissue-based
# [12] = Lipophilicity, log D of the compound at pH 7.4; assay type: physicochemical; details: buffer
# T1 sequence (P41594 whole entry): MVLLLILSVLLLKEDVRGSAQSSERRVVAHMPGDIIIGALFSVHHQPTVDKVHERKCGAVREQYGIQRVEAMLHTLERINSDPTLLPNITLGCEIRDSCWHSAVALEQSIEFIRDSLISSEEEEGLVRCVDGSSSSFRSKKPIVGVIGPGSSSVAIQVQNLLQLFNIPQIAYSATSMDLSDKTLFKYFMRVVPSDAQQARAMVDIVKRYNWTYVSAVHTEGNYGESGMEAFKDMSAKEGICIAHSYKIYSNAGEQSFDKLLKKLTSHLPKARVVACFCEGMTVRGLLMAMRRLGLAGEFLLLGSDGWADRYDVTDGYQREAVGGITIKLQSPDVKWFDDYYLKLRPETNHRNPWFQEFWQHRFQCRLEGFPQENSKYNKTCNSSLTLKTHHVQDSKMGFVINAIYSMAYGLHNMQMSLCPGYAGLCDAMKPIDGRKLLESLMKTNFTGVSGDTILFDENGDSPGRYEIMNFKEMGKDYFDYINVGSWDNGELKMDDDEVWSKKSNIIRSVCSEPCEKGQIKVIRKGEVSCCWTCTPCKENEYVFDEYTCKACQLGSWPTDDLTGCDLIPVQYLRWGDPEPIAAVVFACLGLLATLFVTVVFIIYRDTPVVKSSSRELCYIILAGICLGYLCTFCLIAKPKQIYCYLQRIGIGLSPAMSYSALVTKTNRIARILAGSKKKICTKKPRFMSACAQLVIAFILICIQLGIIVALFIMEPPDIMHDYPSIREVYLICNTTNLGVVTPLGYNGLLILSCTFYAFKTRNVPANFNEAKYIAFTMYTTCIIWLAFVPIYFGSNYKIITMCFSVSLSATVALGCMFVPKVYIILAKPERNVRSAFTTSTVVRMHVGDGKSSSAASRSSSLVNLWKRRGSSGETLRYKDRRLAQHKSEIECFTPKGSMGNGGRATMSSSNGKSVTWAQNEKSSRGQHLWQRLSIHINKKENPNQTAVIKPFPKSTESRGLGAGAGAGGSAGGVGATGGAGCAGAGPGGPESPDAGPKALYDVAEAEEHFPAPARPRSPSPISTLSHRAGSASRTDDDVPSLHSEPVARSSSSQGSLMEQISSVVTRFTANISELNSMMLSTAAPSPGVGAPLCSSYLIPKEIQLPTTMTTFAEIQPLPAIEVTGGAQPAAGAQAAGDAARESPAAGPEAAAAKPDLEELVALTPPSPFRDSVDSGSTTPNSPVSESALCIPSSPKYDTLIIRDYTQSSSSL
# Sequence of Metabotropic glutamate receptor 1 (Homo sapiens) (Q13255 whole entry, looked up): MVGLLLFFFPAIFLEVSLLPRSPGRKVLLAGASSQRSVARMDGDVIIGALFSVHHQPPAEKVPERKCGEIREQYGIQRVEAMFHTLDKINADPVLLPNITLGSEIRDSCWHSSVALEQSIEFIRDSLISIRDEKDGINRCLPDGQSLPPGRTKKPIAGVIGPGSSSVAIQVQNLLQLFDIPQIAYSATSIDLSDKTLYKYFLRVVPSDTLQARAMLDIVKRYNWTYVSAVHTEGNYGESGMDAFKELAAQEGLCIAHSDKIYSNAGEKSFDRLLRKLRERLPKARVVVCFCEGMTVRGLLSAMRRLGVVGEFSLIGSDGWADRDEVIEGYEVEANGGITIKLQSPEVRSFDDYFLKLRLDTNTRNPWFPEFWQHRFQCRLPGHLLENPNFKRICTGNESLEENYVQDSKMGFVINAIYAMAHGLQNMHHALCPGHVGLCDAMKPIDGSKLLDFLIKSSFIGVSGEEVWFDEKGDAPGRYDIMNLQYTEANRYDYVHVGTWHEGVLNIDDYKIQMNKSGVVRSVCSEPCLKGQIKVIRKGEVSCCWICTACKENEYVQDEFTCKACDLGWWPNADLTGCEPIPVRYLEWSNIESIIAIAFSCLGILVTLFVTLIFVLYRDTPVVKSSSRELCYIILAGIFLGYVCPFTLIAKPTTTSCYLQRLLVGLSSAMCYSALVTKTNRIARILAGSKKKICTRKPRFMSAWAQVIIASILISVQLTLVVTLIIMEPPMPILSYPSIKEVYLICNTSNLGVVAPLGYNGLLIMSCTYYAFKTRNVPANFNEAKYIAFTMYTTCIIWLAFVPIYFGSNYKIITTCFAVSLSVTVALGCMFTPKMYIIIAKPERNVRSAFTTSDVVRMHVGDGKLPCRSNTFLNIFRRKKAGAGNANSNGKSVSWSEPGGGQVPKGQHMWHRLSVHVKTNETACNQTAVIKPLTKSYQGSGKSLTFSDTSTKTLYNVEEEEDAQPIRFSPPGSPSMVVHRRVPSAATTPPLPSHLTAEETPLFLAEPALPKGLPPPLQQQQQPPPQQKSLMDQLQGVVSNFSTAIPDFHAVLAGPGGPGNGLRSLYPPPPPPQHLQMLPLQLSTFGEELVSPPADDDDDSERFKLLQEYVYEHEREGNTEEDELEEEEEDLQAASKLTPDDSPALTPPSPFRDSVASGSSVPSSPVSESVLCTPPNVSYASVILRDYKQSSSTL
# Sequence of Metabotropic glutamate receptor 5 (Mus musculus, UniProt Q3UVX5) (Q3UVX5 whole entry): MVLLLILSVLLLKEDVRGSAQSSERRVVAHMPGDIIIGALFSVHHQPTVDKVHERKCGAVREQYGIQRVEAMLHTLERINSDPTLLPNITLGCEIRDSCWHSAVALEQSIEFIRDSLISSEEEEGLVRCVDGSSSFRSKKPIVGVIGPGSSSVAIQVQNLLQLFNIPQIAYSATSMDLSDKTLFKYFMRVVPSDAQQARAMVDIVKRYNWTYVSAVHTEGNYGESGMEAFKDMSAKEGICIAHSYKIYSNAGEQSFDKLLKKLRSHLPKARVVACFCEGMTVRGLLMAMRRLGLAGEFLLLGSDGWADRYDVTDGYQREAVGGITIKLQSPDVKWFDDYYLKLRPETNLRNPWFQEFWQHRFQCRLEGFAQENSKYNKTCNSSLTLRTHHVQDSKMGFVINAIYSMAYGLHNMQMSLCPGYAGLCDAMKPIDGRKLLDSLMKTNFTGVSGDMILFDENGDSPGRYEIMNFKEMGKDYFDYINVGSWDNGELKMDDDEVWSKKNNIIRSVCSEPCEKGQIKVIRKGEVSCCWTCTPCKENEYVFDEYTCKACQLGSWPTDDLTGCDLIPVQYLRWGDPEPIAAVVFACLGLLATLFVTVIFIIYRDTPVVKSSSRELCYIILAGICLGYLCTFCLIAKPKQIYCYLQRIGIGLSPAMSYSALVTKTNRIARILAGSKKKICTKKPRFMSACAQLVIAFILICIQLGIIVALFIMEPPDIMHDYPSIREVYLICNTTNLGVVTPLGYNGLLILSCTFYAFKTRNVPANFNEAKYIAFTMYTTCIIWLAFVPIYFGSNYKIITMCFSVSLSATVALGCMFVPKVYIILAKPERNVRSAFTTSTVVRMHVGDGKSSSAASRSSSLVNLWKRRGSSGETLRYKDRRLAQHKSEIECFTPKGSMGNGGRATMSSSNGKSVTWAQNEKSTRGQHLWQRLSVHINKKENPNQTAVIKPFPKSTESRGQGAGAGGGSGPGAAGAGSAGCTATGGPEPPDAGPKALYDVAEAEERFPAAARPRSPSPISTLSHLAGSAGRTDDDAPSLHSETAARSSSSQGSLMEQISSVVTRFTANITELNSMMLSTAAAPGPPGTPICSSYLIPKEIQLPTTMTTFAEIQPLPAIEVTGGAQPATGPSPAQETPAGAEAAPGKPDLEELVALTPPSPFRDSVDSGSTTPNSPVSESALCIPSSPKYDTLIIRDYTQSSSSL
structure (smiles),measurement,setting,value
Cc1c([C@@H](C)OC(=O)Nc2ccccc2)sc2ncnn12,pIC50,[1],7.50
same,solubility,[2],166 µg/mL
same,fCmax,Brain,30 nM
same,clearance,[3],48 mL/min/kg
same,bioavailability,[4],28%
same,pIC50,[5],4.50
same,pIC50,[6],7.40
same,Kp,[7],2
same,Cmax,[8],250 nM
same,Cmax,[9],63 ng/mL
Cc1c(C(C)OC(=O)NC2CCCCC2)sc2ncnn12 (stereo not given),pIC50,[10],5.50
Cc1c(C(C)OC(=O)Nc2ccccc2Cl)sc2ncnn12 (stereo not given),pIC50,[10],6.30
Cc1c(C(C)OC(=O)Nc2cccc(Cl)c2)sc2ncnn12 (stereo not given),fraction unbound,[11],0.009
same,logD,[12],2.9
same,pIC50,[10],7.40
Cc1c(C(C)OC(=O)Nc2ccc(Cl)cc2)sc2ncnn12 (stereo not given),pIC50,[10],5.60
Cc1c(C(C)OC(=O)Nc2cccc(F)c2)sc2ncnn12 (stereo not given),fraction unbound,[11],0.017
same,logD,[12],2.6
same,pIC50,[10],7.30
Cc1c(C(C)OC(=O)Nc2ccccc2)sc2nc(Cl)nn12 (stereo not given),pIC50,[10],8.00
Cc1c(C(C)OC(=O)Nc2ccccc2)sc2nc(C3CC3)nn12 (stereo not given),pIC50,[10],7.90
Cc1c(C(C)OC(=O)Nc2ccccc2)sc2nc(-c3cccs3)nn12 (stereo not given),fraction unbound,[11],< 0.001
same,logD,[12],3.7
same,pIC50,[10],8.10
Cc1c(C(C)OC(=O)Nc2ccccc2)sc2nc(-c3ccc(F)cc3)nn12 (stereo not given),pIC50,[10],8.00
Cc1c(C(C)OC(=O)Nc2ccccc2)sc2nc(C(F)(F)F)nn12 (stereo not given),pIC50,[10],7.40
CC(OC(=O)Nc1ccccc1)c1cn2ncnc2s1 (stereo not given),pIC50,[6],5.00
Cc1c(COC(=O)Nc2ccccc2)sc2ncnn12,pIC50,[6],< 4.50
O=C(Nc1ccccc1)OCc1cn2ncnc2s1,pIC50,[6],< 4.50
Cc1c(C(C)OC(=O)N(C)c2ccccc2)sc2ncnn12 (stereo not given),pIC50,[6],< 4.50
Cc1c([C@H](C)OC(=O)Nc2ccccc2)sc2ncnn12,pIC50,[6],< 5.00
Cc1c(C(C)OC(=O)Nc2ccccc2)sc2nccn12 (stereo not given),fraction unbound,[11],0.003
same,logD,[12],2.4
same,pIC50,[6],7.90
Cc1c(C(C)OC(=O)Nc2ccccc2)sc2nncn12 (stereo not given),pIC50,[6],6.90
Cc1c(C(C)OC(=O)Nc2cccnc2)sc2ncnn12 (stereo not given),fraction unbound,[11],0.28
same,logD,[12],1
same,pIC50,[6],6.50
Cc1c(C(C)OC(=O)Nc2cccc(F)c2)sc2nncn12 (stereo not given),fraction unbound,[11],0.068
same,logD,[12],2
same,pIC50,[6],7.20
Cc1c([C@@H](C)OC(=O)Nc2cccc(F)c2)sc2nncn12,pIC50,[1],7.50
same,solubility,[2],31 µg/mL
same,clearance,[3],33 mL/min/kg
same,bioavailability,[4],100%
same,pIC50,[5],< 4.30
same,pIC50,[6],7.40
same,Kp,[7],0.2
same,Cmax,[9],210 ng/mL
Cc1c(C(C)OC(=O)Nc2ccccc2)sc2ncnn12 (stereo not given),pIC50,[6],< 4.50
